Data taken from ChEMBL document CHEMBL4177575 (Bioorg Med Chem, 2017).
Calls of active or inactive are those of the source. The rule behind the calls is not given here.

How the values were obtained:
[1] = system: A549; assay: Induction of apoptosis in human A549 cells assessed as early apoptotic cell level at 6 uM incubated for 48 hrs by Annexin VFITC and propidium iodide staining based flow cytometry (reference value: 0.64%); format: functional
Outline: (§1)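 A549 cells seeded in RPMI 1640 and treated 48 h at 3, 6 or 12 µM. Cells then stained with Annexin V-FITC plus propidium iodide, 30 min at 4 °C in the dark, and analysed on a FACS Calibur flow cytometer.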

[2] = system: A549; assay: Induction of apoptosis in human A549 cells assessed as late apoptotic cell level at 3 uM incubated for 48 hrs by Annexin VFITC and propidium iodide staining based flow cytometry (reference value: 3.4%); format: functional; outline: as §1
[3] = system: A549; assay: Cytotoxicity against human A549 cells assessed as reduction in cell viability incubated for 72 hrs by MTT assay; format: functional, cell-based
Outline: (§2)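 Cells grown in MEM with 10% FBS; about 4×10^3 cells per well, pre-incubated 24 h at 37 °C in 5% CO2, then exposed to compound for 72 h. Seven concentrations, threefold serial dilution from 100 ug/mL initial. MTT at 5 µg/mL terminal concentration for 4 h; formazan dissolved in DMSO, absorbance read at 492 nm against 630 nm reference. IC50 is the average of two determinations.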

[4] = target: RAF proto-oncogene serine/threonine-protein kinase (Homo sapiens, UniProt P04049); assay: Inhibition of CRAF (unknown origin) incubated for 10 mins using FAM-labeled peptide and ATP by mobility shift assay
Outline: (§3)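 Mobility shift assay in 384-well plates. Compound, diluted from a 500 μM DMSO stock, preincubated with enzyme 10 min at room temperature. FAM-labelled peptide and ATP then added and the reaction run at 28 °C. Stopped with EDTA-containing buffer and read on Caliper. Inhibition = (max−conversion)/(max−min)×100, with DMSO wells as max and enzyme-free wells as min.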

[5] = system: MCF7; assay: Cytotoxicity against human MCF7 cells assessed as reduction in cell viability incubated for 72 hrs by MTT assay; format: functional, cell-based; outline: as §2
[6] = target: T1, Receptor-type tyrosine-protein kinase FLT3 (Homo sapiens, UniProt P36888); assay: Inhibition of FLT3 (unknown origin) incubated for 10 mins using FAM-labeled peptide and ATP by mobility shift assay
T1 sequence (P36888 whole entry): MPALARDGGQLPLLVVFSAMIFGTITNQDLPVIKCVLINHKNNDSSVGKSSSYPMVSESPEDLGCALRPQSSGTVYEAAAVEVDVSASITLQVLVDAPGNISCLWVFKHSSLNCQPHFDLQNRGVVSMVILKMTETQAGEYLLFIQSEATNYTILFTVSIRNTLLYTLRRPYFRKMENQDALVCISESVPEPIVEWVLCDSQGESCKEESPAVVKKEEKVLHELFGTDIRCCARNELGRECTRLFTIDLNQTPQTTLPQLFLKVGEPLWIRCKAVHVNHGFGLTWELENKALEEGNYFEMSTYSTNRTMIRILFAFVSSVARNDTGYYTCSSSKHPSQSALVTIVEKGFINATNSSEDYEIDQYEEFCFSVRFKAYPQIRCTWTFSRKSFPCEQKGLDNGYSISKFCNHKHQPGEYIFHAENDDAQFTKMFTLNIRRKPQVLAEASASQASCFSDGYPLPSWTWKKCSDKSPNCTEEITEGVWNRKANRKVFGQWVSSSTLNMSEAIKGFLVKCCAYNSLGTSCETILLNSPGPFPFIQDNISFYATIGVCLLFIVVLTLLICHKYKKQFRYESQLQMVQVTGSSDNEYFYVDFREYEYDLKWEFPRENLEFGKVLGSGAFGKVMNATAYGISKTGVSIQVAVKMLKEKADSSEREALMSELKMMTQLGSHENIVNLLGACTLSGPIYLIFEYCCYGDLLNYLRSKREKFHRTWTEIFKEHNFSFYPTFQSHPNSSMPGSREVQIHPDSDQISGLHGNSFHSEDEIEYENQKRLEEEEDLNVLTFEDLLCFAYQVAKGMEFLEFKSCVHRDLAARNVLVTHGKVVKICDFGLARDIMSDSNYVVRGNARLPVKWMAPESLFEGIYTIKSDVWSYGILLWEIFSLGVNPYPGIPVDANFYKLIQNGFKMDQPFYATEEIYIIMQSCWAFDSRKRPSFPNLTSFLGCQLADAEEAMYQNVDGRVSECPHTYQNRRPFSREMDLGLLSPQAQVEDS
Outline: as §3, with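 “plates. Kinase buffer: 50 mM HEPES pH 7.5, 10 mM MgCl2, 0.0015% Brij-35, 2 mM DTT.” for “plates.”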

[7] = system: A549; assay: Induction of apoptosis in human A549 cells assessed as late apoptotic cell level at 6 uM incubated for 48 hrs by Annexin VFITC and propidium iodide staining based flow cytometry (reference value: 3.4%); format: functional; outline: as §1
[8] = system: A549; assay: Induction of apoptosis in human A549 cells assessed as necrotic cell level at 6 uM incubated for 48 hrs by Annexin VFITC and propidium iodide staining based flow cytometry (reference value: 2.69%); format: functional; outline: as §1
[9] = system: A549; assay: Induction of apoptosis in human A549 cells assessed as viable cell level at 12 uM incubated for 48 hrs by Annexin VFITC and propidium iodide staining based flow cytometry (reference value: 93.27%); format: functional; outline: as §1
[10] = system: A549; assay: Induction of morphological changes in human A549 cells assessed as induction of cell shrinking at 1.85 uM incubated for 12 hrs by acridine orange dye based inverted microscopy and fluorescence microscopy; format: functional
Outline: (§4)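 Untreated control included. A549 cells exposed 12 h at 1.85 μM, then single-stained with acridine orange. Nuclei and morphology examined by inverted and fluorescence microscopy.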

[11] = system: A549; assay: Induction of morphological changes in human A549 cells assessed as induction of DNA fragmentation at 1.85 uM incubated for 12 hrs by acridine orange dye based inverted microscopy and fluorescence microscopy; format: functional, cell-based; outline: as §4
[12] = system: A549; assay: Induction of apoptosis in human A549 cells assessed as early apoptotic cell level at 12 uM incubated for 48 hrs by Annexin VFITC and propidium iodide staining based flow cytometry (reference value: 0.64%); format: functional; outline: as §1
[13] = system: A549; assay: Induction of morphological changes in human A549 cells assessed as induction of chromatin condensation at 1.85 uM incubated for 12 hrs by acridine orange dye based inverted microscopy and fluorescence microscopy; format: functional, cell-based; outline: as §4
[14] = system: A549; assay: Induction of apoptosis in human A549 cells assessed as viable cell level at 3 uM incubated for 48 hrs by Annexin VFITC and propidium iodide staining based flow cytometry (reference value: 93.27%); format: functional; outline: as §1
[15] = target: Epidermal growth factor receptor (Homo sapiens, UniProt P00533); assay: Inhibition of EGFR (unknown origin) incubated for 10 mins using FAM-labeled peptide and ATP by mobility shift assay
[16] = system: PC-3; assay: Cytotoxicity against human PC3 cells assessed as reduction in cell viability incubated for 72 hrs by MTT assay; format: functional, cell-based; outline: as §2
[17] = system: A549; assay: Induction of apoptosis in human A549 cells assessed as late apoptotic cell level at 12 uM incubated for 48 hrs by Annexin VFITC and propidium iodide staining based flow cytometry (reference value: 3.4%); format: functional; outline: as §1

Chain of Epidermal growth factor receptor (P00533 whole entry): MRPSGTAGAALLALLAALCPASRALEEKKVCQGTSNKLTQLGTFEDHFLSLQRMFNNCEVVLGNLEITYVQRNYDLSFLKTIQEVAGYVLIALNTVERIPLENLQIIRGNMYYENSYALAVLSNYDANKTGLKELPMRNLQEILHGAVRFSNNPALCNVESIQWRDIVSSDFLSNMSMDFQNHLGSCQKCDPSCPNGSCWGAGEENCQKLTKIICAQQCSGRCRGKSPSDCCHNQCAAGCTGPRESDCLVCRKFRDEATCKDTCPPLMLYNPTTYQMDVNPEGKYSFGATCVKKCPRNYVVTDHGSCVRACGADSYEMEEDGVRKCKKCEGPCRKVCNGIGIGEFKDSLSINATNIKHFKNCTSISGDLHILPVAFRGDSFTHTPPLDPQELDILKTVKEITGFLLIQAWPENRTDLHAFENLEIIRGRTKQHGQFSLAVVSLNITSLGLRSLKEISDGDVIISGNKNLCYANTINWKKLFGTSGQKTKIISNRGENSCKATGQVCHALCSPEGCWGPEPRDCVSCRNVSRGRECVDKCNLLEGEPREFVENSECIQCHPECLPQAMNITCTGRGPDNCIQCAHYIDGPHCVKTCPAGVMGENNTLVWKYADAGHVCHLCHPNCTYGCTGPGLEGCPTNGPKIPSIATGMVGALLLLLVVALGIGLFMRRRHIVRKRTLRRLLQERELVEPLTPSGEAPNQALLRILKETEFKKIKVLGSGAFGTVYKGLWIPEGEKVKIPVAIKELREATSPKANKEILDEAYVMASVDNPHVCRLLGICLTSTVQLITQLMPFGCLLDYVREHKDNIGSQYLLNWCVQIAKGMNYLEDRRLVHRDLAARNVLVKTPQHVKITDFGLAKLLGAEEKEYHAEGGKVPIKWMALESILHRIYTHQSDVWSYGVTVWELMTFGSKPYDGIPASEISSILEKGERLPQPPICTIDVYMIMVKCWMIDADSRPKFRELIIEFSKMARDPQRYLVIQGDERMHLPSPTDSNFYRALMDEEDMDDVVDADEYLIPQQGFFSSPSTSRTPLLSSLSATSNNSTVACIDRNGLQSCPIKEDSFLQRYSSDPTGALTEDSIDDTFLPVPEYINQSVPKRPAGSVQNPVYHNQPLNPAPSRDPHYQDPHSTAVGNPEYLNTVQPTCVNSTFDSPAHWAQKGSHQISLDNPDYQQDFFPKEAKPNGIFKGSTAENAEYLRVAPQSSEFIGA
Chain of RAF proto-oncogene serine/threonine-protein kinase (P04049 whole entry): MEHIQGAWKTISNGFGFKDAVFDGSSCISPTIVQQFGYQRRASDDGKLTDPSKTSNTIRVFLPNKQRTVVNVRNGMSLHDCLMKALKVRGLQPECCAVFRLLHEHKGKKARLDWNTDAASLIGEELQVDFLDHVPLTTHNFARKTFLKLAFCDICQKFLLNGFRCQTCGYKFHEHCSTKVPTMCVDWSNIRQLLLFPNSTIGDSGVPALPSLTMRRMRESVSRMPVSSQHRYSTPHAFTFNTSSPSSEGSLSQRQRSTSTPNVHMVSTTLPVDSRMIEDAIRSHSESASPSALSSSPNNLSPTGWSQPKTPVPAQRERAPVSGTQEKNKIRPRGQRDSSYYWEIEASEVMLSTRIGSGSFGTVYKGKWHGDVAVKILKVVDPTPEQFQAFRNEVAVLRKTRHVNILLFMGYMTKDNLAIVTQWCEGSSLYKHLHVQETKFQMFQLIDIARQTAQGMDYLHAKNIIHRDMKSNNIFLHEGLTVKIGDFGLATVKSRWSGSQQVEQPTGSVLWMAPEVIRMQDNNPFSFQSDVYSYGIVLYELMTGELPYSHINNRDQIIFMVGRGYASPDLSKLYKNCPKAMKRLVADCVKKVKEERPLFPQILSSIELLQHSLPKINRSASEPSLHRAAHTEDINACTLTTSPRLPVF

With CNC(=O)c1cc(Oc2ccc(C3=NNC(c4cccc(Br)c4)C3)cc2)ccn1 (stereo not given) the Activity [1] was 7.72%, the Activity [2] was 4.51% and the Activity [3] was “Dose-dependent effect”. The IC50 ([3]; A549, 72 h) was 2.84 µM, the IC50 [4] was 7.9 µM and the Activity [5] was “Dose-dependent effect”. For the same molecule, the IC50 ([5]; MCF7, 72 h) was 1.96 µM, the IC50 [6] was 5.2 µM and the Activity [7] was 9.11%. The Activity [8] was 1.24%, the Activity [9] was 75.55% and the Activity [10] was “Active”. The Activity [11] was “Active”, the Activity [12] was 11.95% and the Activity [13] was “Active”. The Activity [14] was 88.8%, the IC50 [15] was greater than 10 µM and the Activity [16] was “Dose-dependent effect”. The IC50 ([16]; PC-3, 72 h) was 3.54 µM and the Activity [17] was 10.05%.
